High-throughput results as filed in PubChem BioAssay.
Rtt109 HAT inh: inhibitors of Candida albicans Rtt109/Vps75 histone acetyltransferase; inhibition, % at 34.9 µM; hit rate 0.16% among 330,000; purified Rtt109/Vps75, ThioGlo CoA-SH fluorescence, 4 h; AID 540336; Q5AAJ8;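 active = inhibition of at least 50% in every replicate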
FAS-TE inh: blocks the thioesterase domain of human fatty acid synthase; P49327; hit rate 0.67% among 360,000; inhibition, % at 15 µM; recombinant FAS-TE, OMFH fluorogenic substrate, fluorescence endpoint;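 active = compounds whose normalised, plate-corrected inhibition of enzyme fluorescence in the single-dose primary screen is 50% or more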
PfM18AAP inh: PfM18AAP enzyme inhibition; recombinant PfM18AAP, H-Glu-NHMec fluorogenic cleavage; inhibition, % at 7.35 µM; hit rate 1.2% among 290,000; AID 1822;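 active = inhibition above the campaign mean inhibition over all tested compounds plus 3 SD, cut at about 28% in these data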
HDAC3 inh: blocks human histone deacetylase 3; recombinant HDAC3, fluorogenic peptide/trypsin coupled, fluorescence; inhibition, % at 8.3 µM; hit rate 0.15% among 320,000; in the data active = inhibition above about 26%, passing the limit was not always enough
Target sequence (O15379 whole entry, looked up): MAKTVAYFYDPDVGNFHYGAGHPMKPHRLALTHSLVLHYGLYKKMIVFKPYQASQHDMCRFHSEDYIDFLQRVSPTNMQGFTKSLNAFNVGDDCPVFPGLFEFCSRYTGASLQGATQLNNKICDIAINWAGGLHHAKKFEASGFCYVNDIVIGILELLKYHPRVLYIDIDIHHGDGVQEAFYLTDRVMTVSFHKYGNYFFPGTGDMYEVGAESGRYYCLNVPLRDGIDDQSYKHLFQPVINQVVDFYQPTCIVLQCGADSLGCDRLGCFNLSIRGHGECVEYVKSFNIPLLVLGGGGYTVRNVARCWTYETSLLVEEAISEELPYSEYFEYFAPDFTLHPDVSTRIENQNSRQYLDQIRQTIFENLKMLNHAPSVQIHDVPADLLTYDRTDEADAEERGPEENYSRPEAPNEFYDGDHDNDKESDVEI
ALR H2O2 inh: human ALR oxidase inhibition via reduced H2O2. P55789. purified ALR, DTT oxidation, H2O2 HRP-luminol luminescence. inhibition, % (test concentration not listed). hit rate 3.8% among 290,000. AID 485317;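 active = mean replicate inhibition above about 79%, with every replicate also reaching it, limit read from the data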
Target sequence (P55789 whole entry, looked up): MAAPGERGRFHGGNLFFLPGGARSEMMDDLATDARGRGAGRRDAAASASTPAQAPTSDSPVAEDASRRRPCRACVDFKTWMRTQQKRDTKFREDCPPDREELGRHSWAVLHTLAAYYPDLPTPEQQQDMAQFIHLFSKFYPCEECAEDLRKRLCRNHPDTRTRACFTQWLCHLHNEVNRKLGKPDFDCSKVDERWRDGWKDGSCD
UCH37 DUB inh: blocks the human deubiquitinase UCH37; hit rate 0.33% among 330,000; purified proteasome/UCH37, Ub-AMC cleavage fluorescence; inhibition, % (no concentration beside the values); Q9Y5K5;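 active = mean inhibition over replicate wells above about 20%, limit read from the data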
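Material: Human UCH37 enzyme supplied as purified proteasome complex | Schedule: 30 min compound-proteasome preincubation then 25 min substrate reaction, room temperature | Detection: AMC fluorescence from Ub-AMC cleavage, excitation 355 nm, emission 460 nm | Benchmarks: Wells without proteasome as full block, compound-free enzyme plus substrate as uninhibited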
Each line names hits and unclear results; the compound was inactive in the other large screens. Compounds with a hit are over-represented: about 4.6% of the library has one in this group of screens.

C=CCn1c(=C(C#N)C(=O)c2ccccc2)sc(=Cc2ccc(C)o2)c1=O	none (no result: Rtt109 HAT inh, FAS-TE inh, PfM18AAP inh, HDAC3 inh, ALR H2O2 inh)
Fc1ccc(-c2noc(-c3ccc4c(c3)CCO4)n2)cc1	none
COC(=O)CSc1nc(-c2ccccc2)cc(-c2ccco2)c1C#N	ALR H2O2 inh 95
Cc1ccc(N/C=C/C(=O)C(C)(C)C)c(O)c1	ALR H2O2 inh 83.3
O=c1nccc(N/N=C/c2cccc(O)c2)[nH]1	none (no result: UCH37 DUB inh)
COc1cc(/C=C(\C#N)C(=O)NCCc2ccccc2)cc(OC)c1O	none
CC(=NNC(=O)COc1ccc(C)cc1[N+](=O)[O-])c1cccs1	none (no result: Rtt109 HAT inh, FAS-TE inh, PfM18AAP inh, HDAC3 inh, ALR H2O2 inh)
Cc1nn(C)c(C(=O)Nc2cccc(Nc3ccccc3)c2)c1[N+](=O)[O-]	ALR H2O2 inh 98 (no result: UCH37 DUB inh)
O=C(Nc1ccc(CN2CCOCC2)cc1)c1cc2ccccn2n1	ALR H2O2 inh 85
C=C(C)CNC(=S)NN=Cc1ccc(NC(C)=O)cc1	none (no result: Rtt109 HAT inh, FAS-TE inh, PfM18AAP inh, HDAC3 inh, ALR H2O2 inh)
N#CCC(=O)NN=Cc1ccc(SCC(=O)Nc2ccccc2)o1	none (no result: Rtt109 HAT inh, FAS-TE inh, PfM18AAP inh, HDAC3 inh, ALR H2O2 inh)
O=C(c1cc2ccccc2o1)N1CCCCCC1	none (no result: Rtt109 HAT inh)
CCc1ccc(NC(=O)CSc2nc(=O)n(CCN(C)C)c3c2CCCC3)cc1	ALR H2O2 inh 99 (no result: Rtt109 HAT inh, PfM18AAP inh)
O=C(CSCc1ccccc1Br)NC1CC1	ALR H2O2 inh 97.7
Cc1n[nH]c(=S)n1N=Cc1ccc(OCc2ccc(Cl)cc2)cc1	none (no result: Rtt109 HAT inh, FAS-TE inh, PfM18AAP inh, HDAC3 inh, ALR H2O2 inh)
O=C(Cn1ncc(Cl)c(Cl)c1=O)NC1CCCCC1	none (no result: PfM18AAP inh, ALR H2O2 inh)
S=c1[nH]nc(-c2cccnc2)n1N=Cc1cccs1	none (no result: Rtt109 HAT inh, FAS-TE inh, PfM18AAP inh, HDAC3 inh, ALR H2O2 inh)
COc1ccccc1CNC(=O)CSc1ccc(Br)cc1	none (no result: ALR H2O2 inh)
CNC(=O)NN=C(N)c1ccccn1	none (no result: Rtt109 HAT inh, FAS-TE inh, PfM18AAP inh, HDAC3 inh, ALR H2O2 inh)
O=C(CSc1nc(O)c(C2CCCCC2)c(=O)[nH]1)Nc1ccc(F)cc1	ALR H2O2 inh 98.7 (no result: UCH37 DUB inh)
O=C(N/N=C/c1ccc(O)cc1)c1ccncc1	ALR H2O2 inh 99 (no result: UCH37 DUB inh)
Cc1cccc(N2C(=O)N3[C@H](c4ccc(Br)cc4)[C@@H]4C(=O)N(C(C)(C)C)C(=O)[C@@H]4[C@]3(C)C2=O)c1	none
C/C(C=NNC(=O)Cc1cccn1C)=C\c1ccccc1	none (no result: Rtt109 HAT inh, FAS-TE inh, PfM18AAP inh, HDAC3 inh, ALR H2O2 inh)
O=C1[C@@H]2[C@H](Cc3ccc(O)cc3)N[C@]3(C(=O)Nc4ccccc43)[C@@H]2C(=O)N1c1ccc(F)cc1	ALR H2O2 inh inconclusive
CCOC(=O)C(=NCCCN(C)C)NNc1cc(C(F)(F)F)ccc1Cl	none
O=C(NN=Cc1ccc(O)cc1)C(=O)NN=Cc1ccc(O)cc1	none (no result: PfM18AAP inh, HDAC3 inh, ALR H2O2 inh)
CN(C(=O)c1ccc(N2CCCCC2)c([N+](=O)[O-])c1)C1(C)CCS(=O)(=O)C1 (stereo unspecified)	Rtt109 HAT inh 53
COc1ccc2[nH]c(=O)c(CN(C(=O)c3ccccn3)C3CCCCC3)cc2c1	ALR H2O2 inh 99.0
Cc1oc(-c2ccc(Cl)cc2)nc1CSCC(=O)NC1CCN(Cc2ccccc2)CC1	ALR H2O2 inh 98
O=C(N/N=C/c1ccc(O)cc1)c1csc2ccccc12	ALR H2O2 inh 98 (no result: UCH37 DUB inh)
COc1cc(/C=C2/C(=N)N3C(c4ccccc4)=CSC3=NC2=O)ccc1OCC(=O)O	ALR H2O2 inh 99
COC(=O)c1sc(-c2ccc(C(C)(C)C)cc2)cc1NC(=O)COCC(=O)O	ALR H2O2 inh 98 (no result: HDAC3 inh)
Cc1ccc(S(=O)(=O)N(CC(=O)Nc2ccccc2C(=O)O)c2cccc(Cl)c2C)cc1	ALR H2O2 inh 97.4
COc1cc(/C=C2\C(=N)N3N=CSC3=NC2=O)ccc1OS(=O)(=O)c1ccccc1	ALR H2O2 inh 98
CC(=NNC(=O)CNC(=O)COc1ccccc1)c1ccc(Cl)cc1	none (no result: Rtt109 HAT inh, FAS-TE inh, PfM18AAP inh, HDAC3 inh, ALR H2O2 inh)
Cc1c(O)ccc(C=NNc2nc(-c3cccnc3)nc3ccccc23)c1O	none (no result: Rtt109 HAT inh, FAS-TE inh, PfM18AAP inh, HDAC3 inh, ALR H2O2 inh)
Cn1c(SCc2ccc(Br)cc2)nc2c(c1=O)SCC2	ALR H2O2 inh 98 (no result: UCH37 DUB inh)
CCN(CC)c1ccc(C=NN2CCN(Cc3ccccc3Cl)CC2)c(O)c1	none (no result: Rtt109 HAT inh, FAS-TE inh, PfM18AAP inh, HDAC3 inh, ALR H2O2 inh)
O=C(O)c1cc([N+](=O)[O-])c(Sc2nc3ccccc3[nH]2)c([N+](=O)[O-])c1	ALR H2O2 inh 85
CCCc1[nH]c2ccc(C#N)cc2c1CCC	ALR H2O2 inh 97 (no result: UCH37 DUB inh)
Cc1ccccc1OCC(=O)Nc1cccc(C(=O)O)c1	none (no result: HDAC3 inh, ALR H2O2 inh)
O=S(=O)(c1ccccc1)C1(C2CC(c3ccccc3)=NO2)CC(O)C1 (stereo unspecified)	UCH37 DUB inh 28.5 (no result: ALR H2O2 inh)
Cc1ccc2c(c1)N(C)/C(=C/c1cccc[n+]1C)S2	ALR H2O2 inh 97
O=C(NCc1n[nH]c(=S)n1-c1cccc(Cl)c1)c1ccc(S(=O)(=O)N2CCCC2)cc1	ALR H2O2 inh 93.7
CCOc1ccc(NC(c2ccccc2)P(=O)(OC)OC)cc1 (stereo unspecified)	ALR H2O2 inh 89.4
Cc1cccc(OCC(=O)Nc2cc(NC(=O)COc3cccc(C)c3C)cc(C(=O)O)c2)c1C	ALR H2O2 inh 80
Cc1cccc(N=Nc2c(N)n[nH]c2N)c1	ALR H2O2 inh 93
CCOc1ccc(-n2c(SCC(=O)Nc3ccc4c(c3)OCO4)nc3c(c2=O)SCC3)cc1	none (no result: PfM18AAP inh, HDAC3 inh, ALR H2O2 inh)
C/C(=N\NC(=O)c1c(C)nc2ccccn12)c1ccc(N2CCOCC2)cc1	ALR H2O2 inh 87.1 (no result: UCH37 DUB inh)
O=C(CSc1cn[nH]n1)Nc1ccccc1F	none (no result: PfM18AAP inh, HDAC3 inh, ALR H2O2 inh)
Oc1ccc(/C=N/n2c(-c3ccco3)csc2=Nc2cccnc2)c(O)c1	none (no result: UCH37 DUB inh)
CC1CSc2ccccc2NC1=S (stereo unspecified)	none
CNC(=S)N/N=C(\C)c1ccc(N2CCOCC2)cc1	none (no result: Rtt109 HAT inh, HDAC3 inh, ALR H2O2 inh, UCH37 DUB inh)
CCOc1ccccc1C1C(C#N)=C(N)Oc2cc(N)ccc21 (stereo unspecified)	PfM18AAP inh 28, ALR H2O2 inh 98
CCOC(=O)c1oc2cccc(O)c2c1CN(Cc1ccccc1)C(C)=O	ALR H2O2 inh 85
Brc1cccc(CNc2nc3ccccc3n2CCN2CCCCC2)c1	none (no result: ALR H2O2 inh)
